pEC50, pIC50: −log10 of the molar value.
Experiments:
Hepatitis C virus [1] = test: Antiviral activity against HCV genotype 1b Con1 expressing NS3 protease infected in human Huh-7 cells assessed as reduction in viral RNA replication after 72 hrs by luciferase reporter gene assay; type: functional, cell-based, Hepacivirus hominis; settings: genotype 1b Con1, Huh-7, 72 h
[2] = Cytotoxicity against human HuH7 cells assessed as reduction in cell viability; type: cell-based, Huh-7
[3] = tested on: Hepatitis C virus subtype 1b; test: Selectivity ratio of IC50 for HCV genotype 1b NS5B RNA dependent RNA polymerase S282T mutant to IC50 for wild-type HCV genotype 1b NS5B RNA dependent RNA polymerase
[4] = Inhibition of wild-type HCV genotype 1b NS5B RNA dependent RNA polymerase; parameters: species or system Hepatitis C virus subtype 1b
Method in brief: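 Biochemical assay using wild-type genotype 1b HCV NS5B polymerase. IC50 was derived from percent inhibition versus concentration data.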

[5] = biological target: RNA-directed RNA polymerase (Hepacivirus hominis, UniProt O39930, S282T); test: Inhibition of HCV genotype 1b NS5B RNA dependent RNA polymerase S282T mutant; parameters: species or system Hepatitis C virus subtype 1b
Sequence of RNA-directed RNA polymerase (O39930 entry or part of it S282T): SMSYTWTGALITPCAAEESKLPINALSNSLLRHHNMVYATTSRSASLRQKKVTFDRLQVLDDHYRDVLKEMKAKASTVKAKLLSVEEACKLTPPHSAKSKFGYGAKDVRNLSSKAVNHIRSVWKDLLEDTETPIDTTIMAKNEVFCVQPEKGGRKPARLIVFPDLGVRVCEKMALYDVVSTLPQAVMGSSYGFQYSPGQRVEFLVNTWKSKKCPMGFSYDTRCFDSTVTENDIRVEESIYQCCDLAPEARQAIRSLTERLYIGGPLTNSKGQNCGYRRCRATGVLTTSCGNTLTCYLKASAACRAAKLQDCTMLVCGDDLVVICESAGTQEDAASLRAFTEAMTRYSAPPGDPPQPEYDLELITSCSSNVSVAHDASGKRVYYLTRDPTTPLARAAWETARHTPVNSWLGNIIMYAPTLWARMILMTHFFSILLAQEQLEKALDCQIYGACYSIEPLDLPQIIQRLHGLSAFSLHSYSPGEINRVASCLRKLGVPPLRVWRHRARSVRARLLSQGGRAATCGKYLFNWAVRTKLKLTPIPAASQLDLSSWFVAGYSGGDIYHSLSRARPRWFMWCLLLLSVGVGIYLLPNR

[6] = Inhibition of HCV genotype 5a NS5B RNA dependent RNA polymerase assessed as reduction in [33P]-labeled nucleotide incorporation in to RNA template after 2 hrs by liquid scintillation counting method; parameters: species or system Hepatitis C virus subtype 5a
Method in brief: (§1)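 Biochemical enzyme inhibition assays across a panel of polymerases. IC50 was derived from percent inhibition versus concentration data.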

[7] = Inhibition of HCV genotype 3a NS5B RNA dependent RNA polymerase assessed as reduction in [33P]-labeled nucleotide incorporation in to RNA template after 2 hrs by liquid scintillation counting method; parameters: species or system Hepatitis C virus subtype 3a; method in brief: as §1
[8] = Inhibition of human DNA polymerase gamma; method in brief: as §1
[9] = Half life in human hepatocytes; type: ADME, cell-based, Hepatocyte
[10] = Inhibition of HCV genotype 6a NS5B RNA dependent RNA polymerase assessed as reduction in [33P]-labeled nucleotide incorporation in to RNA template after 2 hrs by liquid scintillation counting method; parameters: species or system Hepatitis C virus subtype 6a; method in brief: as §1
[11] = Inhibition of HCV genotype 2a NS5B RNA dependent RNA polymerase assessed as reduction in [33P]-labeled nucleotide incorporation in to RNA template after 2 hrs by liquid scintillation counting method; parameters: species or system Hepatitis C virus subtype 2a; method in brief: as §1
DNA polymerase beta = DNA polymerase beta (Homo sapiens, UniProt P06746); test: Inhibition of human DNA polymerase beta; method in brief: as §1
[12] = Inhibition of human RNA polymerase 2; method in brief: as §1
[13] = Inhibition of HCV genotype 4a NS5B RNA dependent RNA polymerase assessed as reduction in [33P]-labeled nucleotide incorporation in to RNA template after 2 hrs by liquid scintillation counting method; parameters: species or system Hepatitis C virus subtype 4a; method in brief: as §1
[14] = biological target: T1, DNA polymerase alpha catalytic subunit (Homo sapiens, UniProt P09884); test: Inhibition of human DNA polymerase alpha; method in brief: as §1
T1 sequence (P09884 whole entry): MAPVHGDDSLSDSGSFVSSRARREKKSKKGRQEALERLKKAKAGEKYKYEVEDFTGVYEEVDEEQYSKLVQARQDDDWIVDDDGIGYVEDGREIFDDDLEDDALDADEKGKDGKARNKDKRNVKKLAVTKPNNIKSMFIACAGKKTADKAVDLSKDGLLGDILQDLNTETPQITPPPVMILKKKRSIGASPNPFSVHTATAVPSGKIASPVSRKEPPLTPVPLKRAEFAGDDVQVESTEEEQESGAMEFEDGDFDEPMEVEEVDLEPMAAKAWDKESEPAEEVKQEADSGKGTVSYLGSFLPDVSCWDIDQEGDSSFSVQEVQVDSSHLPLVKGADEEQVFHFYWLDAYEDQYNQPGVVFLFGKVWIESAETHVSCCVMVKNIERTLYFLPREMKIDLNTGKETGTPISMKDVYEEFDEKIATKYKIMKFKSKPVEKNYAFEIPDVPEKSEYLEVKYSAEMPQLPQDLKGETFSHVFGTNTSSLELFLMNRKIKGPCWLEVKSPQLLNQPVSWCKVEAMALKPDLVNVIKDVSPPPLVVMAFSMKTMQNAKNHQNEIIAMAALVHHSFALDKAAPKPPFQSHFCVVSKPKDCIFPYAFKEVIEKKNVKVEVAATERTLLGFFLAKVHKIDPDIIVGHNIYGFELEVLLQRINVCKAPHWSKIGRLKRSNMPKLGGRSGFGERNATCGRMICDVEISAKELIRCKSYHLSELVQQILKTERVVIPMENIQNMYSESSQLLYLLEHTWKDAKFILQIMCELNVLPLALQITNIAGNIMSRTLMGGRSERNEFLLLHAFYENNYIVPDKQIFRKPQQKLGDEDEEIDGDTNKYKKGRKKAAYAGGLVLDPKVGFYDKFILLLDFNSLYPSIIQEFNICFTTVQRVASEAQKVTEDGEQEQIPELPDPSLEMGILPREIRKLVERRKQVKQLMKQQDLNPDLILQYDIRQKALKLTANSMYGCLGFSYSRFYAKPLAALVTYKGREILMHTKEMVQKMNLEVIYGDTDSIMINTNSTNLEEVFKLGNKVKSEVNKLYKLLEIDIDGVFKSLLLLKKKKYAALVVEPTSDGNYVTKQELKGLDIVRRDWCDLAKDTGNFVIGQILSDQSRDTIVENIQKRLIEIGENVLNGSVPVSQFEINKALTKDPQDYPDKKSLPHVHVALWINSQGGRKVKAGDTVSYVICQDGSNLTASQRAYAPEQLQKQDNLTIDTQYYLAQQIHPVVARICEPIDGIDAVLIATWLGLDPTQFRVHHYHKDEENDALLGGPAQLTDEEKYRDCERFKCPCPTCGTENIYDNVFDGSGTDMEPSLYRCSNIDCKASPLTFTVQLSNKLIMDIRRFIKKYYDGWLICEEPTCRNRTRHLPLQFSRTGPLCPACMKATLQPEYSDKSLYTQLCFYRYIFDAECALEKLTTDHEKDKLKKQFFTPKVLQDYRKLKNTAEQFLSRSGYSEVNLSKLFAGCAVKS

[15] = Inhibition of HCV genotype 1a NS5B RNA dependent RNA polymerase assessed as reduction in [33P]-labeled nucleotide incorporation in to RNA template after 2 hrs by liquid scintillation counting method; parameters: species or system Hepatitis C virus subtype 1a; method in brief: as §1
[16] = biological target: DNA-directed RNA polymerase, mitochondrial (Homo sapiens, UniProt O00411); test: Inhibition of human mitochondrial RNA polymerase; method in brief: as §1
Sequence of DNA-directed RNA polymerase, mitochondrial (O00411 whole entry): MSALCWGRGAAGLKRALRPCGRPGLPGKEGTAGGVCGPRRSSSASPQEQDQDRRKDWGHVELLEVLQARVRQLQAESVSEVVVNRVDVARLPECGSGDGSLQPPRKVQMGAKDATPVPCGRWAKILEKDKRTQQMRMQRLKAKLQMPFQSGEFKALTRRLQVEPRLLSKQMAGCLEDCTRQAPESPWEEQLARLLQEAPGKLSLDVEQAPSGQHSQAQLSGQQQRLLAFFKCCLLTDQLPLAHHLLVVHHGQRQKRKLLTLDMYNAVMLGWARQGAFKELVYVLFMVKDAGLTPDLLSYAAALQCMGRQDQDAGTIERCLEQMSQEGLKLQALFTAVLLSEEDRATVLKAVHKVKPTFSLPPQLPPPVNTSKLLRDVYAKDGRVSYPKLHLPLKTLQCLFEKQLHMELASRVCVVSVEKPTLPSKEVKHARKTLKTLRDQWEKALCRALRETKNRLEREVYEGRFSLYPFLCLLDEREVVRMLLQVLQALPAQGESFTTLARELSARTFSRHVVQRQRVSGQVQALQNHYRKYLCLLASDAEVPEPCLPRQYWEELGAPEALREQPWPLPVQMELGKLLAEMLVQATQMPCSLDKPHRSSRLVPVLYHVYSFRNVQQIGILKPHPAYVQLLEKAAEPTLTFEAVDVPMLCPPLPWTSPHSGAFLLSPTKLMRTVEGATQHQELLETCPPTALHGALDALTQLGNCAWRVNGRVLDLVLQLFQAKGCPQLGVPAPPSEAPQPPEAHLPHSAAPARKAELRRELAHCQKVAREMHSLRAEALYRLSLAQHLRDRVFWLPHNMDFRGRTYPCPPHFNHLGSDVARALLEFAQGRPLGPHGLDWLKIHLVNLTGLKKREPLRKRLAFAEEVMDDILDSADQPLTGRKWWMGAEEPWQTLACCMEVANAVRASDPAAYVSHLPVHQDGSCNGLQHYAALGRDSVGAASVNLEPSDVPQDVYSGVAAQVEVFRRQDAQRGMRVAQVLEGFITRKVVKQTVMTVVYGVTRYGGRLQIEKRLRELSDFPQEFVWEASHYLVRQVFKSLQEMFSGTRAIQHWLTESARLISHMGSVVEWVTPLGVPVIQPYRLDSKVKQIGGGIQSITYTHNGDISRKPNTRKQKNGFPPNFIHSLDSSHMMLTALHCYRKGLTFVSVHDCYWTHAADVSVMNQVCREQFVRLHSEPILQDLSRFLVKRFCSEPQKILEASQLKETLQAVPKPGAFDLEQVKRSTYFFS

Liver = test: Dose normalized AUC (0 to 24 hrs) in mouse liver assessed as 2'-C-MeUTP level at 10 mg/kg, po administered as single dose; type: ADME, organism-based; settings: in vivo
Method in brief: (§2)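 Mice given a single oral 10 mg/kg dose. Triphosphate measured in liver and parent nucleoside in plasma. AUC expressed as dose-normalized AUC (AUC per mg/kg).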

Plasma = test: Dose normalized AUC (0 to 24 hrs) in mouse plasma assessed as 2'-C-MeU level at 10 mg/kg, po administered as single dose; type: ADME, organism-based; settings: in vivo; method in brief: as §2
Hepatitis C virus [17] = test: Antiviral activity against HCV genotype 1b Con1 infected in human Huh-7 cells over-expressing CES1; type: functional, cell-based, Hepacivirus hominis; settings: genotype 1b Con1, Huh-7
Method in brief: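 Transient HCV replicon assay in cells transfected to overexpress CES1; EC50 from inhibition versus concentration data.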

[18] = Selectivity index, ratio of CC50 for human Huh-7 cells to EC50 for HCV genotype 1b Con1 expressing NS3 protease
Method in brief: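 Selectivity index = CC50/EC50. EC50 from a luciferase-read Con1 subgenomic replicon assay in Huh-7 (GS4.1) cells.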

Cytochrome P450 3A4 = Cytochrome P450 3A4 (Homo sapiens, UniProt P08684); test: Drug metabolism assessed as CYP3A4 (unknown origin)-mediated (R)-2-((R)-(((2R,3R,4R,5R)-4-chloro-5-(2,4-dioxo-3,4-dihydropyrimidin-1(2H)-yl)-3-hydroxy-4-methyltetrahydrofuran-2-yl)methoxy)(phenoxy)phosphorylamino)propanoic acid metabolite formation; type: ADME
Sequence of Cytochrome P450 3A4 (P08684 whole entry): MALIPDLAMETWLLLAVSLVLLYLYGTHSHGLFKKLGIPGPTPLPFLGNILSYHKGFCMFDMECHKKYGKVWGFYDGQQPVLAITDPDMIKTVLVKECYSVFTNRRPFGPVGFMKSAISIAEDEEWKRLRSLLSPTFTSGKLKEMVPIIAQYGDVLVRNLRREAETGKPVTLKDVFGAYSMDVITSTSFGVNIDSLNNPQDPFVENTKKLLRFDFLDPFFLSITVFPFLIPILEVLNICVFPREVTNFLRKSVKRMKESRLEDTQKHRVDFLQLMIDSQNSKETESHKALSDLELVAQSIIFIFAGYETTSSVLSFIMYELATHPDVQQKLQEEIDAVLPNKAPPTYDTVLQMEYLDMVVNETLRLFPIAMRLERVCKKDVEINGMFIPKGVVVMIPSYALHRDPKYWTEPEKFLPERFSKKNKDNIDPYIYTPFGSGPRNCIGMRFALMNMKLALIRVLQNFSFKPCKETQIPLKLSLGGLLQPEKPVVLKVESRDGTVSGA

Cytochrome P450 3A5 = Cytochrome P450 3A5 (Homo sapiens, UniProt P20815); test: Drug metabolism assessed as CYP3A5 (unknown origin)-mediated (R)-2-((R)-(((2R,3R,4R,5R)-4-chloro-5-(2,4-dioxo-3,4-dihydropyrimidin-1(2H)-yl)-3-hydroxy-4-methyltetrahydrofuran-2-yl)methoxy)(phenoxy)phosphorylamino)propanoic acid metabolite formation; type: ADME
Sequence of Cytochrome P450 3A5 (P20815 whole entry): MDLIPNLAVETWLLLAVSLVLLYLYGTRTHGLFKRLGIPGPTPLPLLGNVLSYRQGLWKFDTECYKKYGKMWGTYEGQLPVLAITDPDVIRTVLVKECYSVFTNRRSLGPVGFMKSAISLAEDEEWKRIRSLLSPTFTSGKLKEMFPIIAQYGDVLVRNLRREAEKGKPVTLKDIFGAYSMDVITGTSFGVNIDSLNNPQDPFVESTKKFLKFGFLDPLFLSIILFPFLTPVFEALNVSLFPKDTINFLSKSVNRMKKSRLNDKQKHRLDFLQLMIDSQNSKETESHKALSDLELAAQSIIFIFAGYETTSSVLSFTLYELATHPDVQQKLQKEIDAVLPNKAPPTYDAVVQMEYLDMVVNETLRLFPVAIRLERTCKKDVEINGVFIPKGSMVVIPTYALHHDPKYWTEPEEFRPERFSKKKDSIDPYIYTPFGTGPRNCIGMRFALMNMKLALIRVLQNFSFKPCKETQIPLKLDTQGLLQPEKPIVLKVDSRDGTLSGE

SMILES: C[C@@]1(O)[C@H](O)[C@@H](CO)O[C@H]1n1ccc(=O)[nH]c1=O
- pEC50 (Hepatitis C virus [1]): 4.52
- CC50 [2]: > 100000 nM

SMILES: C[C@@]1(F)[C@H](O)[C@@H](COP(=O)(O)OP(=O)(O)OP(=O)(O)O)O[C@H]1n1ccc(=O)[nH]c1=O [GS-461203]
- Ratio IC50 [3]: 7.7
- pIC50 [4]: 7.10
- pIC50 [5]: 6.22

SMILES: C[C@@]1(Cl)[C@H](O)[C@@H](CO)O[C@H]1n1ccc(=O)[nH]c1=O
- pEC50 (Hepatitis C virus [1]): 4.24
- CC50 [2]: > 100000 nM

SMILES: C[C@@]1(Cl)[C@H](O)[C@@H](COP(=O)(O)OP(=O)(O)OP(=O)(O)O)O[C@H]1n1ccc(=O)[nH]c1=O [4A-TP]
- Ratio IC50 [3]: 6.1
- pIC50 [6]: 6.64
- pIC50 [7]: 6.80
- pIC50 [4]: 6.81
- pIC50 [8]: 4.02
- half-life [9]: > 18 h
- pIC50 [10]: 7.00
- pIC50 [11]: 6.60
- pIC50 (DNA polymerase beta): < 3.30
- pIC50 [12]: < 3.30
- pIC50 [13]: 6.82
- pIC50 [14]: < 3.30
- pIC50 [15]: 6.85
- pIC50 [16]: < 3.30
- pIC50 [5]: 6.03

SMILES: C[C@@]1(O)[C@H](O)[C@@H](COP(=O)(O)OP(=O)(O)OP(=O)(O)O)O[C@H]1n1ccc(=O)[nH]c1=O
- pIC50 [4]: 7.09

SMILES: CC(C)OC(=O)[C@H](C)N[P@](=O)(OC[C@H]1O[C@@H](n2ccc(=O)[nH]c2=O)[C@](C)(F)[C@@H]1O)Oc1ccccc1 [SOFOSBUVIR]
- AUC/dose (Liver): 310 pmol·h/g
- AUC/dose (Plasma): 330 pmol·h/mL
- pEC50 (Hepatitis C virus [1]): 6.55
- pEC50 (Hepatitis C virus [17]): 6.26
- Ratio CC50/EC50 [18]: >352

SMILES: CC(C)OC(=O)[C@@H](C)NP(=O)(N[C@H](C)C(=O)OC(C)C)OC[C@H]1O[C@@H](n2ccc(=O)[nH]c2=O)[C@](C)(Cl)[C@@H]1O
- AUC/dose (Liver): 490 pmol·h/g
- AUC/dose (Plasma): 210 pmol·h/mL
- pEC50 (Hepatitis C virus [1]): < 4.00
- Ratio CC50/EC50 [18]: >1

SMILES: CC(C)(CO)C(=O)SCCOP1(=O)OC[C@H]2O[C@@H](n3ccc(=O)[nH]c3=O)[C@](C)(Cl)[C@@H]2O1 (single isomer, unassigned)
- AUC/dose (Liver): 5000 pmol·h/g
- AUC/dose (Plasma): 1300 pmol·h/mL
- pEC50 (Hepatitis C virus [1]): 6.61
- Ratio CC50/EC50 [18]: >403

SMILES: CC(C)OC(=O)[C@H](C)N[P@@]1(=O)OC[C@H]2O[C@@H](n3ccc(=O)[nH]c3=O)[C@](C)(Cl)[C@@H]2O1
- AUC/dose (Liver): 520 pmol·h/g
- AUC/dose (Plasma): 1100 pmol·h/mL
- pEC50 (Hepatitis C virus [1]): 5.40
- Ratio CC50/EC50 [18]: >25

SMILES: C[C@@]1(F)[C@H](O)[C@@H](CO)O[C@H]1n1ccc(=O)[nH]c1=O
- pEC50 (Hepatitis C virus [1]): 4.30
- CC50 [2]: > 100000 nM

SMILES: CC(C)OC(=O)[C@@H](C)N[P@@](=O)(OC[C@H]1O[C@@H](n2ccc(=O)[nH]c2=O)[C@](C)(Cl)[C@@H]1O)Oc1ccccc1 [UPRIFOSBUVIR]
- AUC/dose (Liver): 6200 pmol·h/g
- AUC/dose (Plasma): 1400 pmol·h/mL
- pEC50 (Hepatitis C virus [1]): 4.25
- Drug metabolism (Cytochrome P450 3A4): Metabolite_Detected
- pEC50 (Hepatitis C virus [17]): 6.49
- Drug metabolism (Cytochrome P450 3A5): Metabolite_Detected
- Ratio CC50/EC50 [18]: >2

SMILES: CC(C)OC(=O)[C@@H](C)N[P@](=O)(OC[C@H]1O[C@@H](n2ccc(=O)[nH]c2=O)[C@](C)(Cl)[C@@H]1O)Oc1ccccc1
- AUC/dose (Liver): 3750 pmol·h/g
- AUC/dose (Plasma): 1050 pmol·h/mL
- pEC50 (Hepatitis C virus [1]): 5.02
- Ratio CC50/EC50 [18]: >10

Source: ChEMBL document CHEMBL4043192, “The discovery of IDX21437: Design, synthesis and antiviral evaluation of 2'-α-chloro-2'-β-C-methyl branched uridine pronucleotides as potent liver-targeted HCV polymerase inhibitors” (Bioorg Med Chem Lett, 2017)
